In ChEMBL document CHEMBL1156759, “Identification and optimization of inhibitors of Trypanosomal cysteine proteases: cruzain, rhodesain, and TbCatB” (J Med Chem, 2010):
Calls of active or inactive are those of the source. The rule behind the calls is not given here.

Legend:
[1] = target: Cathepsin S (Homo sapiens, UniProt P25774); test: Inhibition of human Cathepsin S
In short: (§1)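 Profiling panel run externally as 10-dose, 3-fold serial dilutions of compound. Protease activity followed as a time course of fluorescence increase from a fluorescently labeled peptide substrate. The initial linear slope (signal/min) was analysed.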

[2] = target: Kallikrein-4 (Homo sapiens, UniProt Q9Y5K2); test: Inhibition of human Kallikrein 4; in short: as §1
[3] = Inhibition of recombinant Trypanosoma brucei rhodesain after 5 mins by spectrofluorimetric analysis
In short: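 Recombinant rhodesain, 4 nM, preincubated 5 min at room temperature with compound (DMSO) in 100 mM sodium acetate pH 5.5, 5 mM DTT, 0.001% Triton X-100. Reaction started with 10 μM Z-Phe-Arg-AMC; rate of AMC fluorescence increase read at ex 355/em 460 nm. IC50 from curve fitting; DMSO-only wells as positive control.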

[4] = target: T1, Cruzipain (Trypanosoma cruzi, UniProt P25779); test: Inhibition of Trypanosoma cruzi cruzain after 15 mins; details: read-out: IC50
In short: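 Cruzain at 1.5 nM final in 100 mM acetate pH 5.5, 5 mM DTT, 0.01% Triton X-100; compounds as serial 2-fold dilutions pin-transferred in DMSO. 15 min room-temperature preincubation, then Z-FR-AMC 2 μM final. Kinetic fluorescence read at ex 340/em 450 nm. Percent inhibition from the first 60 s signal change versus no-enzyme and uninhibited controls (48 wells each).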

[5] = target: Cathepsin Z (Homo sapiens, UniProt Q9UBR2); test: Inhibition of human Cathepsin X/Z; in short: as §1
[6] = target: Caspase-4 (Homo sapiens, UniProt P49662); test: Inhibition of human Caspase 4; in short: as §1
[7] = target: T2, Papain (Carica papaya, UniProt P00784); test: Inhibition of papaya papain; in short: as §1
T2 sequence (P00784 whole entry): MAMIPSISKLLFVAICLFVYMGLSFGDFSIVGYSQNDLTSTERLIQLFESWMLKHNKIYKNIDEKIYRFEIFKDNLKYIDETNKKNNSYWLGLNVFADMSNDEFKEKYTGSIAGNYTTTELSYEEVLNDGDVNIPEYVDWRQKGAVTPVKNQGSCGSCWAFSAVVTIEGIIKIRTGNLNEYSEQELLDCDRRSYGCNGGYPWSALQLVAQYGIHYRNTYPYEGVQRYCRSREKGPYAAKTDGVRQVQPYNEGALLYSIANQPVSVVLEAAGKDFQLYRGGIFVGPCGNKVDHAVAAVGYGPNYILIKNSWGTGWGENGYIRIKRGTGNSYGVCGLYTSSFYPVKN

[8] = target: Beta-secretase 1 (Homo sapiens, UniProt P56817); test: Inhibition of human BACE1; in short: as §1
[9] = target: Disintegrin and metalloproteinase domain-containing protein 17 (Homo sapiens, UniProt P78536); test: Inhibition of human TACE; in short: as §1
[10] = organism: Mus musculus; test: Toxicity in mouse; assay type: organism-based; details: in vivo
[11] = target: Matrix metalloproteinase-14 (Homo sapiens, UniProt P50281); test: Inhibition of human MMP14; in short: as §1
[12] = system: Trypanosoma cruzi; test: Antitrypanosomal activity against Trypanosoma cruzi Y trypomastigotes infected in mouse J774 cells at 10 uM after 27 days medium replaced every 48 hrs; assay type: functional, organism-based
In short: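 Irradiated (1000 rad) J774 macrophages plated overnight, infected 2 h with Y strain trypomastigotes, parasites removed, then cultured in RPMI-1640 with compound (n = 3); untreated infected and 10 μM K777 controls per experiment. Medium replaced every 48 h over 27 days; daily phase-contrast microscopy (400×) for free trypomastigotes and host toxicity; cultures kept 14 further days to confirm cure.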

[13] = target: T3, Pro-cathepsin H (Homo sapiens, UniProt P09668); test: Inhibition of human Cathepsin H; in short: as §1
T3 sequence (P09668 whole entry): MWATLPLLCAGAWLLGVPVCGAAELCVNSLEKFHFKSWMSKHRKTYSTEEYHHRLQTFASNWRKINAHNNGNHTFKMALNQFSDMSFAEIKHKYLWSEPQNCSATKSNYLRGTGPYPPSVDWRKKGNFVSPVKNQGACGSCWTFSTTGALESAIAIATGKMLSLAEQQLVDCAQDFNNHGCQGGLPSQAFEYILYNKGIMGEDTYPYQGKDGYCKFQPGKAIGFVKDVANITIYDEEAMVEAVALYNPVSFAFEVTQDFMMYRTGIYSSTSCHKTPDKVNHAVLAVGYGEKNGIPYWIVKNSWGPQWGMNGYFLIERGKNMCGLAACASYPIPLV

[14] = organism: Canis familiaris; test: Toxicity in dog; assay type: organism-based, Canis lupus familiaris; details: in vivo
[15] = target: T4, Cathepsin L2 (Homo sapiens, UniProt O60911); test: Inhibition of human Cathepsin V; in short: as §1
T4 sequence (O60911 whole entry): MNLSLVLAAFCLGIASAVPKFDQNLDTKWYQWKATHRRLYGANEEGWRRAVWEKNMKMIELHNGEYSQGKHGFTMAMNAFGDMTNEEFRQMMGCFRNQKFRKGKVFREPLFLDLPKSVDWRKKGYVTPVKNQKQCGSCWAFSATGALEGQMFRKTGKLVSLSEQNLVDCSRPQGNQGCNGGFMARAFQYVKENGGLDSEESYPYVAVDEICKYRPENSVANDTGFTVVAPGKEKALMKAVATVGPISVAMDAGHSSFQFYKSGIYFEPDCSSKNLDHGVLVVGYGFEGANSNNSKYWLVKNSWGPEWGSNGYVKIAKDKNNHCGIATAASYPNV

[16] = organism: Rattus norvegicus; test: Toxicity in rat; assay type: organism-based; details: in vivo
[17] = target: Dipeptidyl peptidase 1 (Homo sapiens, UniProt P53634); test: Inhibition of human Cathepsin C; in short: as §1
[18] = target: Proteinase K (Engyodontium album, UniProt P06873); test: Inhibition of human Proteinase K; set-up: species or system Parengyodontium album; in short: as §1
[19] = Inhibition of human Proteinase A; in short: as §1
[20] = target: Procathepsin L (Homo sapiens, UniProt P07711); test: Inhibition of human Cathepsin L; in short: as §1
[21] = target: Cathepsin B (Homo sapiens, UniProt P07858); test: Inhibition of human Cathepsin B; in short: as §1
[22] = target: T1, Cruzipain; test: Inhibition of recombinant Trypanosoma cruzi cruzain after 5 mins by spectrofluorimetric analysis
In short: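 Recombinant cruzain at 4 nM (activated procruzain, anion-exchange purified) in 100 mM sodium acetate pH 5.5, 5 mM DTT, 0.001% Triton X-100. Preincubated 5 min at room temperature with compound in DMSO, then Z-Phe-Arg-AMC 10 μM. Fluorescence rate read at ex 355/em 460 nm; DMSO controls; IC50 by curve fitting.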

[23] = Inhibition of recombinant Trypanosoma brucei cathepsin B after 5 mins by spectrofluorimetric analysis
In short: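 Recombinant TbCatB at 258 nM in 100 mM sodium acetate pH 5.5, 5 mM DTT, 0.001% Triton X-100, preincubated with compound in DMSO for 5 min at room temperature. Z-Phe-Arg-AMC 10 μM added to start. Rate of fluorescence rise read at ex 355/em 460 nm; DMSO control wells; IC50 from curve fitting.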

[24] = target: T5, Cathepsin K (Homo sapiens, UniProt P43235); test: Inhibition of human Cathepsin K/O2; in short: as §1
T5 sequence (P43235 whole entry): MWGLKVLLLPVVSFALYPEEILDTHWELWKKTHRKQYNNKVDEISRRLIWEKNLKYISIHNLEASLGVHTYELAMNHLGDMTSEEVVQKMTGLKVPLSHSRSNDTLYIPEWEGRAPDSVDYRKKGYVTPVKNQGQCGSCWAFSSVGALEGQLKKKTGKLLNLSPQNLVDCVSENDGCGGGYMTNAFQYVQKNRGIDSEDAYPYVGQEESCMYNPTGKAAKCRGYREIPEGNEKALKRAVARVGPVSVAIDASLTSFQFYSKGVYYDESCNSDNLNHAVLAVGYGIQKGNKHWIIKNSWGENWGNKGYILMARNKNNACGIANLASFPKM

[25] = target: Cathepsin G (Homo sapiens, UniProt P08311); test: Inhibition of human Cathepsin G; in short: as §1
[26] = Inhibition of human Chymotrypsin; in short: as §1
[27] = target: Neutrophil elastase (Homo sapiens, UniProt P08246); test: Inhibition of human Elastase; in short: as §1
[28] = Inhibition of human CCC1s; in short: as §1
[29] = target: Caspase-1 (Homo sapiens, UniProt P29466); test: Inhibition of human Caspase 1; in short: as §1
[30] = target: T1, Cruzipain; test: Competitive inhibition of recombinant Trypanosoma cruzi cruzain by Lineweaver-Burke plot analysis

Sequence of Procathepsin L (P07711 whole entry): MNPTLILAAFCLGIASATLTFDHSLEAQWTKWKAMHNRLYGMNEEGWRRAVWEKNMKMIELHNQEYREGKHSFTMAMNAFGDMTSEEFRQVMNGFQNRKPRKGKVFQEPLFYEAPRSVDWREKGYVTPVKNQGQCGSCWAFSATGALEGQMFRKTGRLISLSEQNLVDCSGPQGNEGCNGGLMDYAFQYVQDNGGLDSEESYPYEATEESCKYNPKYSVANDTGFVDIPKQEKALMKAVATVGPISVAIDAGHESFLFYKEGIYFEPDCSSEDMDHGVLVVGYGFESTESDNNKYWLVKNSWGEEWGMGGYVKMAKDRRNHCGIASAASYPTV
T1 sequence (P25779 whole entry): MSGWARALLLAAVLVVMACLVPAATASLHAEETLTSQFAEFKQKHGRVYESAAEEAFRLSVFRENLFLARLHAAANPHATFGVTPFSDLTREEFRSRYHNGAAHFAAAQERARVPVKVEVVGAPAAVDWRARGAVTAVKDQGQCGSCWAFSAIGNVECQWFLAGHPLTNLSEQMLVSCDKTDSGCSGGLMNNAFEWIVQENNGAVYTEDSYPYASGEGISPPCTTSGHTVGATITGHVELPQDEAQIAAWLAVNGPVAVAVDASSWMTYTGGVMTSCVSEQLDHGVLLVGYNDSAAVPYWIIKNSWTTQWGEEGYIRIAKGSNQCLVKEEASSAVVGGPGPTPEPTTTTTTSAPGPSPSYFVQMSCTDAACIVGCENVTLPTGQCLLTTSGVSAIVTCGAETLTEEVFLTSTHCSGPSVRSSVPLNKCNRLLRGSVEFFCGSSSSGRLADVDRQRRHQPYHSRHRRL
Sequence of Cathepsin Z (Q9UBR2 whole entry): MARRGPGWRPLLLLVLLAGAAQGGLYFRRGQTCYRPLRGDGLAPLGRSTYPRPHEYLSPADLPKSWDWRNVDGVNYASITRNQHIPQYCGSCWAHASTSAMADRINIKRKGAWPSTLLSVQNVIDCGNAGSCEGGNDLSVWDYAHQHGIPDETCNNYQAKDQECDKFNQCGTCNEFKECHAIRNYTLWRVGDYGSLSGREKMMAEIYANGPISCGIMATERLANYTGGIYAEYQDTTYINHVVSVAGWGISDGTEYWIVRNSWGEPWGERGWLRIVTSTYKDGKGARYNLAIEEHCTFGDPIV
Sequence of Cathepsin S (P25774 whole entry): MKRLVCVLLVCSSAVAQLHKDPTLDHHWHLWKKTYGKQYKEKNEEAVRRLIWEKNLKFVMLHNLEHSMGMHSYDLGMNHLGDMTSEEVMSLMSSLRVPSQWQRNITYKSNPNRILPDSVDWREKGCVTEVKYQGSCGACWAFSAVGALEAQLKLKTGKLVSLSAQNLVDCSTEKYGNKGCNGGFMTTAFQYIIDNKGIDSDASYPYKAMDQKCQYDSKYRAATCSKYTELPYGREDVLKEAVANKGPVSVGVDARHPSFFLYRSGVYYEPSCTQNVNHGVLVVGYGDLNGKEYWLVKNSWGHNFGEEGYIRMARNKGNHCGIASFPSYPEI
Sequence of Dipeptidyl peptidase 1 (P53634 25-134 limits assumed): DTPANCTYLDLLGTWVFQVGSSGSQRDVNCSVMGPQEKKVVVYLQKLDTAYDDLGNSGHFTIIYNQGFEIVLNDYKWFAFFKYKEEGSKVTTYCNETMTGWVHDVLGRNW
Sequence of Dipeptidyl peptidase 1 (P53634 231-394 limits assumed): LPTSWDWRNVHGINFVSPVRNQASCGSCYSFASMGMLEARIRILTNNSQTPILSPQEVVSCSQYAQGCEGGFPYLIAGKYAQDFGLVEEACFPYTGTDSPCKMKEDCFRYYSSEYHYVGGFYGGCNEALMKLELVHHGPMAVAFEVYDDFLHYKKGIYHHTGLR
Sequence of Dipeptidyl peptidase 1 (P53634 395-463 limits assumed): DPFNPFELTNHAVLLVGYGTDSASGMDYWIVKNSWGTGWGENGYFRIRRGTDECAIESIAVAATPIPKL
Sequence of Kallikrein-4 (Q9Y5K2 whole entry): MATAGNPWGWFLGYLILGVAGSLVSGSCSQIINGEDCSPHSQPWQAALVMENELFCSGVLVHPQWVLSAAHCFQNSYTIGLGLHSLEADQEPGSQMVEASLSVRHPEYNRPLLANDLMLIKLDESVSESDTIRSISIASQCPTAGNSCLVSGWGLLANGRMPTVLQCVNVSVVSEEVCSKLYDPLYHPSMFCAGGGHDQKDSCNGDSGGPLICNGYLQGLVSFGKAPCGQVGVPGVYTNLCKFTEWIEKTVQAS
Sequence of Caspase-1 (P29466 120-297 limits assumed): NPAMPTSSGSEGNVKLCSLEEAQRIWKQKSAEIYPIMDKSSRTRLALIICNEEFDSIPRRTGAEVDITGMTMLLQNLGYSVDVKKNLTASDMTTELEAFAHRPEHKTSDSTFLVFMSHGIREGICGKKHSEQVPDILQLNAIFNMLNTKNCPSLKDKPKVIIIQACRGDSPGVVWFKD
Sequence of Caspase-1 (P29466 317-404 limits assumed): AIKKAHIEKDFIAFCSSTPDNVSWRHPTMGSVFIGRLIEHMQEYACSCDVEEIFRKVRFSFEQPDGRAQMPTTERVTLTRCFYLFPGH
Sequence of Proteinase K (P06873 whole entry): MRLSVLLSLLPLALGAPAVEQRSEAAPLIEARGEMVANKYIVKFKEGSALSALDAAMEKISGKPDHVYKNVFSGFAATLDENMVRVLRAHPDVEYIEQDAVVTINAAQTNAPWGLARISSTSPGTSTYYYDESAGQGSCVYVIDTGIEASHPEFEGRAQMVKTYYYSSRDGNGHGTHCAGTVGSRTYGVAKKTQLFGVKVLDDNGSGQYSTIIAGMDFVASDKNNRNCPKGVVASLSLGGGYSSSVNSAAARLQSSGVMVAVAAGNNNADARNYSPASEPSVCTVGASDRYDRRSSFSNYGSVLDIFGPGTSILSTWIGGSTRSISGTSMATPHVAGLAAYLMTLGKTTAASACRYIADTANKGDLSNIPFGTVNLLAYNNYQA
Sequence of Disintegrin and metalloproteinase domain-containing protein 17 (P78536 whole entry, the tested form may be a part): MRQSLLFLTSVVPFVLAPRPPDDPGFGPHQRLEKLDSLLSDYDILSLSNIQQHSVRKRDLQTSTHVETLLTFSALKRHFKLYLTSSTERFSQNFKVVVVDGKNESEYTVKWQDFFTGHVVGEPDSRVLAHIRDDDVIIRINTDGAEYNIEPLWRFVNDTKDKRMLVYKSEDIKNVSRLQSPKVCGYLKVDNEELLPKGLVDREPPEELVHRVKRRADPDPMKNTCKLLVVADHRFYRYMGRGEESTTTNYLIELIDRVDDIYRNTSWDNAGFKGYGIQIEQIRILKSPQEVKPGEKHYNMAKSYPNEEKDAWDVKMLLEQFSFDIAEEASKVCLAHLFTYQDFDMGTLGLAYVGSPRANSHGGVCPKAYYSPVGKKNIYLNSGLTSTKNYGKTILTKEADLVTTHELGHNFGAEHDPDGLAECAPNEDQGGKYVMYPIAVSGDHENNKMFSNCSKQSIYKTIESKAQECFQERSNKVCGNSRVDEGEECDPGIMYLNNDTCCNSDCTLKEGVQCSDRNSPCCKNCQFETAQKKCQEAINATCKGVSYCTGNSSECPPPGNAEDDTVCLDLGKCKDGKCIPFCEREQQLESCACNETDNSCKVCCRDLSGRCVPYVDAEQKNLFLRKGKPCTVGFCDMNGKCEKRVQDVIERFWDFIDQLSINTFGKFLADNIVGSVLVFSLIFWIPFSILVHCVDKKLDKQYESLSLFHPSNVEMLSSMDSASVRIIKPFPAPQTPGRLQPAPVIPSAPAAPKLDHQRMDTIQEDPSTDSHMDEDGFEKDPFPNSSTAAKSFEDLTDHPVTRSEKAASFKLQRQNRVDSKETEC
Sequence of Beta-secretase 1 (P56817 whole entry, the tested form may be a part): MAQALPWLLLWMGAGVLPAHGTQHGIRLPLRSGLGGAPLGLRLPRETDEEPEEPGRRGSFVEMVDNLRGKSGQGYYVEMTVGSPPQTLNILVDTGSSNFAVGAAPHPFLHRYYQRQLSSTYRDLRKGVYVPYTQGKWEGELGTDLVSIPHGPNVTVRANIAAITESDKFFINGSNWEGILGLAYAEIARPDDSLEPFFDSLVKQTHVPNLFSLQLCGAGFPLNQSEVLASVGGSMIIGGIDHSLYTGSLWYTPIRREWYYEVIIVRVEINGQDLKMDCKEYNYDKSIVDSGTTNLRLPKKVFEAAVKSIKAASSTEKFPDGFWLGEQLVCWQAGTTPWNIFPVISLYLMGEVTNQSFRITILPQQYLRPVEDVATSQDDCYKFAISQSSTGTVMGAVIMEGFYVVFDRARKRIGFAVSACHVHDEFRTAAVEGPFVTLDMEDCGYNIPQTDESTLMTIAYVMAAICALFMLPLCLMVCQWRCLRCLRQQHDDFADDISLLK
Sequence of Neutrophil elastase (P08246 whole entry): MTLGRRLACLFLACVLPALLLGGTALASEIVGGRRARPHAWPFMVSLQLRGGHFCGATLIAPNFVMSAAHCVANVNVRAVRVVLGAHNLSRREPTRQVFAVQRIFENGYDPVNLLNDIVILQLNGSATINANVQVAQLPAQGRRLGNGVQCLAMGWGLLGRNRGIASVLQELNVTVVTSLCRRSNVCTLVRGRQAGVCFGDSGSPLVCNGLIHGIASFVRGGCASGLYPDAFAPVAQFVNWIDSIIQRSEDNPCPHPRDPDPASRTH
Sequence of Caspase-4 (P49662 81-270 limits assumed): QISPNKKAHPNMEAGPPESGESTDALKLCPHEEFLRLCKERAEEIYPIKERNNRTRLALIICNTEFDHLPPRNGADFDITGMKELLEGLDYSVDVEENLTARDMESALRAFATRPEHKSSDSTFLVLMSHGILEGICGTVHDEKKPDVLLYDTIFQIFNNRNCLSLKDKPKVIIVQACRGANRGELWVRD
Sequence of Caspase-4 (P49662 290-377 limits assumed): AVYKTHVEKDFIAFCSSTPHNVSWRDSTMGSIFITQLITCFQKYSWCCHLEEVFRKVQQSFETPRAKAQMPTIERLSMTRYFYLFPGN
Sequence of Cathepsin G (P08311 whole entry): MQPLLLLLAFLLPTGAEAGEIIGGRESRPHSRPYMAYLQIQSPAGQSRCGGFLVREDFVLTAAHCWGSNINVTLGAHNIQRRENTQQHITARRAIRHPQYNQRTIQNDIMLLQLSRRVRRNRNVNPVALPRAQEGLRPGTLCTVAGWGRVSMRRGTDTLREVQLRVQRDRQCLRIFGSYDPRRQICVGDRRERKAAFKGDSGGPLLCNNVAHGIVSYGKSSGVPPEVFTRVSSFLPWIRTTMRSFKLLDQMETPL

Row | IC50 [4] [µM] | IC50 [20] [µM] | SMILES | IC50 [1] [µM] | IC50 [2] [µM] | IC50 [3] [µM] | IC50 [5] [µM] | IC50 [7] [µM] | Activity [10] | IC50 [11] [µM] | IC50 [13] [µM] | Activity [14] | IC50 [15] [µM] | Activity [16] | IC50 [17] [µM] | IC50 [22] [µM] | IC50 [23] [µM] | IC50 [24] [µM] | also measured
1 | 0.013 | 7.94 | N#Cc1nc(Nc2cc(F)cc(F)c2)c2ncn(CC(F)F)c2n1 |  |  |  |  |  |  |  |  |  |  |  |  |  |  |  | IC50 [25]: 148 µM; pIC50 [26]: 4.19; IC50 [27]: 85.1 µM
2 | 0.251 | 0.562 | CCNc1nc(C#N)nc2c1ncn2-c1cc(F)cc(F)c1 | 0.105 | 178 |  | 0.316 | 0.0331 | Non-toxic | 135 | 0.646 | Non-toxic | 70.8 | Non-toxic | 0.589 |  |  | 0.0501 | pIC50 [28]: 4.3; IC50 [29]: 70.8 µM
3 |  |  | N#Cc1nc(N)nc(N(c2ccccc2)c2ccccc2)n1 |  |  | > 10 |  |  |  |  |  |  |  |  |  | 0.07 | > 1 |  | Ki [30]: 0.18 µM

Row | SMILES | IC50 [4] [µM] | IC50 [20] [µM] | IC50 [1] [µM] | IC50 [2] [µM] | IC50 [3] [µM] | IC50 [5] [µM] | IC50 [7] [µM] | Activity [10] | IC50 [11] [µM] | IC50 [13] [µM] | Activity [14] | IC50 [15] [µM] | Activity [16] | IC50 [17] [µM] | IC50 [22] [µM] | IC50 [23] [µM] | IC50 [24] [µM] | also measured
4 | CCn1cnc2c(Nc3cc(F)cc(F)c3)nc(C#N)nc21 | 0.01 | 0.117 | 0.0158 | 14.5 | < 0.006 | 0.933 | 0.0447 | Non-toxic | 72.4 | 0.126 | Non-toxic | 0.24 | Non-toxic | 0.0347 | 0.0002 | 6 | 0.0234 | IC50 [6]: 33.1 µM; IC50 [8]: 63.1 µM; IC50 [9]: 74.1 µM; Activity [12]: inactive; IC50 [18]: 74.1 µM; pIC50 [19]: 4.19; IC50 [21]: 10.7 µM
